Published values gathered from unrelated publications.
Protocols differ between the studies behind these lines.
Target: Mitogen-activated protein kinase kinase kinase 6 (MAP3K6, Homo sapiens, UniProt O95382)
Sequence (O95382 1-1288, as in one of the studies): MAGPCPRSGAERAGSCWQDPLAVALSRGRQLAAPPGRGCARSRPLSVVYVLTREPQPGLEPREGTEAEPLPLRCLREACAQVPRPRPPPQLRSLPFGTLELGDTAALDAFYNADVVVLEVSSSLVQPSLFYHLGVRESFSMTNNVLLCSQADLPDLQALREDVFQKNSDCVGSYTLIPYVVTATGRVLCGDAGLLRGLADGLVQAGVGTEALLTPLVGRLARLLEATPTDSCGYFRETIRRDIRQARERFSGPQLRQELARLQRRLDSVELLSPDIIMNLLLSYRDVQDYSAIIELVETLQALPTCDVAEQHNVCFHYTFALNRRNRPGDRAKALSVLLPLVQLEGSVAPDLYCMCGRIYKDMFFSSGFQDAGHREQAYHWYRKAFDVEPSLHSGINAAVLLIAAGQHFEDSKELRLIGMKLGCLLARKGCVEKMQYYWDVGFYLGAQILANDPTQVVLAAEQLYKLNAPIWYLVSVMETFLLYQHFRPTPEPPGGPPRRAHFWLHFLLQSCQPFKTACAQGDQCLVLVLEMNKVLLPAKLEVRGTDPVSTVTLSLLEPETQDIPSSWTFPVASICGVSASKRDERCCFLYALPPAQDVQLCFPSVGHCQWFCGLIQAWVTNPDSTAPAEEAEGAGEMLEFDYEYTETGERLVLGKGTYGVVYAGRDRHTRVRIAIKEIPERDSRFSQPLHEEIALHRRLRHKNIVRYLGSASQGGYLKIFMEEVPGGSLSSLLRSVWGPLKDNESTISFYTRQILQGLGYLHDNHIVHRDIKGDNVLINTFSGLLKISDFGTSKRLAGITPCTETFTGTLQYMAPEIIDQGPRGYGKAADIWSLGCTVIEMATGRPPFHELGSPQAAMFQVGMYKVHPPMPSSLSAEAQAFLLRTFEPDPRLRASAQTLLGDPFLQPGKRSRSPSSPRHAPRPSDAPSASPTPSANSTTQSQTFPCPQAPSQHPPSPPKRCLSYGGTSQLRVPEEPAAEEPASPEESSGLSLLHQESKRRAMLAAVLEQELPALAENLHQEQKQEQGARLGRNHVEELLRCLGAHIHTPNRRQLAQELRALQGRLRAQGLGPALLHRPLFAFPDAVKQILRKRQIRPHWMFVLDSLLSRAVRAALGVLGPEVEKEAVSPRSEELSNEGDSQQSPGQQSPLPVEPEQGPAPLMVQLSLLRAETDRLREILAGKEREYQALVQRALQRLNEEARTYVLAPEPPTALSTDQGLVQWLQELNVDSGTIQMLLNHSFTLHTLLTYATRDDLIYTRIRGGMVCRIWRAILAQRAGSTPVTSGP

SMILES	test	setting	remaining binding [%]
O=C(c1ccc(Nc2nccc(-c3cc4ccccc4s3)n2)cc1)N1CCC(N2CCCC2)CC1	binding, competition with immobilised ligand	1 µM	91
CCOCCn1cc(C(=O)Nc2ccc(-n3nc(-c4cccnc4)cc3C(F)(F)F)cn2)ccc1=O	cell-free assay, competition with immobilised ligand	1 µM	86
COc1cnc(Nc2cccc(S(N)(=O)=O)c2)nc1N1CCN(c2ccccc2)C(=O)C1	binding, competition with immobilised ligand	1 µM	84
O=C(Nc1c[nH]nc1C(=O)NC1CCNCC1)c1cc(F)cc(F)c1	binding, competition with immobilised ligand	1 µM	84
CNCc1ccccc1-c1csc([C@H](C)Nc2nc(C)nc3cc(OC)c(OC)cc23)c1	cell-free assay, competition with immobilised ligand	1 µM	100
c1cnn2ncc(-c3ccnc(N4CCC45COC5)n3)c2c1	binding	1 µM	61
COc1ccc2cc(OCC3(C(=O)O)CN(C(=O)c4ccc(F)cc4)C3)ccc2c1	cell-free assay, competition with immobilised ligand	1 µM	95
CN(C)c1nccc(-c2cnn3ncccc23)n1	binding	1 µM	74
C[C@@H](c1ccc(-n2cnc3c(N)ncnc32)cc1)N1CCc2nn(C)c(Cc3ccccc3)c2C1=O	binding, competition with immobilised ligand	0.1 µM	67
C[C@H]1CCN(c2nccc(-c3cnn4ncccc34)n2)C1	binding	1 µM	57
Cc1cc(C)c(-n2ccn3nc(-c4cccnc4)cc23)cc1NC(=O)c1cc(C#N)cc(S(F)(F)(F)(F)F)c1	cell-free assay, competition with immobilised ligand	0.1 µM	100
O=C(NCCCN1CCOCC1)c1ccc(Nc2ncc(Cl)c(-c3ccc(Cl)s3)n2)cc1	binding, competition with immobilised ligand	1 µM	83
C=CC(=O)N1CCC(C(=O)NCC(=O)N2CCN(c3nc(-c4cnc(N)nc4C(F)F)nc(N4CCOCC4)n3)CC2)CC1	binding, competition with immobilised ligand	1 µM	100
N[C@@H]1CCN(c2nccc(-c3cnn4ncccc34)n2)C1	binding	1 µM	57
Cc1cnc(Nc2ccc(C(=O)N3CCC(N4CCCC4)CC3)cc2)nc1-c1cc2ccccc2s1	binding, competition with immobilised ligand	1 µM	100
CCCOc1ccc([C@@H]2[C@@H](C(=O)O)[C@H](c3ccc4c(c3)OCO4)CN2CC(=O)Nc2c(CC)cccc2CC)cc1	cell-free assay, competition with immobilised ligand	1 µM	77
CC1CCCN1c1nccc(-c2cnn3ncccc23)n1 (stereo not shown)	binding	1 µM	100
CO[C@@H](C)c1c(Nc2ccc([C@@H](N(C)C(=O)C3CCS(=O)(=O)CC3)C(F)(F)F)cc2)cnc2cc(Cl)nn12	cell-free assay, competition with immobilised ligand	1 µM	100
Cc1cnn2ncc(-c3ccnc(N(C)C)n3)c2c1	binding	1 µM	81
CCN1CCN(Cc2ccc(C(=O)Nc3ccc(C)c(Oc4ccc5c(c4)CC(=O)N5)c3)cc2C(F)(F)F)CC1	binding, competition with immobilised ligand	1 µM	100
CCS(=O)(=O)c1cc2cc(C[C@@](O)(CC(C)(C)c3ccc(F)cc3C(N)=O)C(F)(F)F)[nH]c2cn1	cell-free assay, competition with immobilised ligand	1 µM	100
CN(C)c1ncc(F)c(-c2cnn3ncccc23)n1	binding	1 µM	97
